According to ChEMBL document CHEMBL5032510, “Identification of Novel Fused Heteroaromatics-Based MALT1 Inhibitors by High-Throughput Screening to Treat B Cell Lymphoma” (J Med Chem, 2021):
The source made the active and inactive calls. The rule behind the calls is not given here.

What was measured:
HBL1 = assay: Induction of apoptosis in human HBL1 cells assessed as increase in cleaved PARP level measured after 12 hrs by Western blot analysis; assay type: functional, cell-based
Method in brief: (§1)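 HBL1, TMD8 or OCI-LY1 cells were exposed to DMSO or compound for 12 h. Cleaved PARP and caspase-3 were probed by western blot with HRP-conjugated secondary antibodies and chemiluminescent detection. Each lane held 20−75 μg total protein.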

[1] = Tmax in CD-1 mouse at 1 mg/kg, ip by LC-MS/MS analysis; assay type: ADME, organism-based; conditions: in vivo
Method in brief: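 Male ICR (CD-1) mice (n = 9). Compound formulated in 5% DMSO + 5% Tween-80 in 90% saline and dosed 10 mg/kg po, 1 mg/kg ip or 1 mg/kg iv. Blood drawn from the jugular vein at set time points and held on ice. Plasma separated by centrifugation and stored at −80 °C before parameter derivation.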

TMD8 [2] = assay: Induction of apoptosis in human TMD8 cells assessed as late apoptotic cells at 5 uM measured after 24 hrs by Annexin V-FITC/ Propidium iodide staining based flow cytometry (reference value: 2.19%); assay type: functional
OCI-Ly1 [3] = assay: Induction of apoptosis in human OCI-Ly1 cells assessed as dead cells at 5 uM measured after 24 hrs by Annexin V-FITC/ Propidium iodide staining based flow cytometry (reference value: 0.365%); assay type: functional
TMD8 [4] = assay: Induction of apoptosis in human TMD8 cells assessed as viable cells at 5 uM measured after 24 hrs by Annexin V-FITC/ Propidium iodide staining based flow cytometry (reference value: 90.8%); assay type: functional; conditions: read-out: Activity
OCI-Ly1 [5] = assay: Antiproliferative activity against human OCI-Ly1 cells assessed as inhibition of cell growth incubated for 72 hrs by Celltiter-Glo luminescent assay; assay type: functional
Method in brief: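 Exponentially growing cells were seeded at 1 × 10⁴ per 100 μL. HBL-1 and TMD8 were kept in RPMI with 10% FBS, 2 mM glutamine and 10 mM HEPES; OCI-LY1 in Iscove's medium with 20% FBS; all at 37 °C and 5% CO2. Cells were exposed to DMSO or 2-fold serial dilutions from 100 μM for 72 h, in triplicate on one plate. CellTiter-Glo luminescence was read after 1 h. Growth inhibition was calculated against control, accounting for initial cell number, and GI50 was fitted.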

[6] = Induction of apoptosis in human HBL1 cells assessed as dead cells at 10 uM measured after 24 hrs by Annexin V-FITC/ Propidium iodide staining based flow cytometry (reference value: 2.32%); assay type: functional
OCI-Ly1 [7] = assay: Induction of apoptosis in human OCI-Ly1 cells assessed as late apoptotic cells at 2 uM measured after 24 hrs by Annexin V-FITC/ Propidium iodide staining based flow cytometry (reference value: 0.548%); assay type: functional
[8] = Induction of apoptosis in human HBL1 cells assessed as dead cells at 2 uM measured after 24 hrs by Annexin V-FITC/ Propidium iodide staining based flow cytometry (reference value: 2.32%); assay type: functional
[9] = Induction of apoptosis in human HBL1 cells assessed as early apoptotic cells at 10 uM measured after 24 hrs by Annexin V-FITC/ Propidium iodide staining based flow cytometry (reference value: 4.85%); assay type: functional
[10] = AUC (0 to t) in CD-1 mouse at 10 mg/kg, po by LC-MS/MS analysis; assay type: ADME, organism-based; design: dose 10 mg/kg; conditions: in vivo
Method in brief: (§2)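 Compound formulated in 5% DMSO + 5% Tween-80 in 90% saline and given to male ICR (CD-1) mice (n = 9) at 10 mg/kg po, 1 mg/kg ip or 1 mg/kg iv. Blood was drawn via the jugular vein at set time points and held on ice. Plasma was separated by centrifugation and stored at −80 °C before PK parameters were derived.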

TMD8 [11] = assay: Induction of apoptosis in human TMD8 cells assessed as viable cells at 2 uM measured after 24 hrs by Annexin V-FITC/ Propidium iodide staining based flow cytometry (reference value: 90.8%); assay type: functional; conditions: read-out: Activity
TMD8 [12] = assay: Induction of apoptosis in human TMD8 cells assessed as viable cells at 10 uM measured after 24 hrs by Annexin V-FITC/ Propidium iodide staining based flow cytometry (reference value: 90.8%); assay type: functional; conditions: read-out: Activity
[13] = Induction of apoptosis in human HBL1 cells assessed as late apoptotic cells at 2 uM measured after 24 hrs by Annexin V-FITC/ Propidium iodide staining based flow cytometry (reference value: 4.77%); assay type: functional
[14] = Induction of apoptosis in human HBL1 cells assessed as late apoptotic cells at 5 uM measured after 24 hrs by Annexin V-FITC/ Propidium iodide staining based flow cytometry (reference value: 4.77%); assay type: functional
[15] = Drug concentration in tumor of NCG mouse xenografted with human TMD8 cells at 30 mg/kg/day, ip measured after 13 days; assay type: ADME, organism-based, Neoplasm; conditions: time 13 day, read-out: Drug uptake
Method in brief: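 TMD8 cells (5 × 10⁶) were implanted subcutaneously into the right flank of 6-week-old female NCG mice. At day 10, when tumors were palpable, mice were randomized into groups of eight. Dosing was ip at 30 mg/kg for 13 consecutive days; controls received HPBCD (20% PEG 400) ip. TGI was based on mean tumor weight of treated versus control groups. Intratumoral drug level was measured after 13 days of dosing.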

TMD8 [16] = assay: Induction of apoptosis in human TMD8 cells assessed as late apoptotic cells at 10 uM measured after 24 hrs by Annexin V-FITC/ Propidium iodide staining based flow cytometry (reference value: 2.19%); assay type: functional
[17] = Induction of apoptosis in human HBL1 cells assessed as early apoptotic cells at 5 uM measured after 24 hrs by Annexin V-FITC/ Propidium iodide staining based flow cytometry (reference value: 4.85%); assay type: functional
[18] = Apparent volume of distribution in CD-1 mouse at 1 mg/kg, iv by LC-MS/MS analysis; assay type: ADME, organism-based; conditions: in vivo, read-out: Vz; method in brief: as §2
[19] = Toxicity in NCG mouse xenografted with human TMD8 cells assessed as diarrhea at 30 mg/kg/day, ip measured for 13 days; conditions: in vivo, 312 h
TMD8 [20] = assay: Induction of apoptosis in human TMD8 cells assessed as increase in cleaved PARP level measured after 12 hrs by Western blot analysis; assay type: functional, cell-based; method in brief: as §1
[21] = Intraperitoneal bioavailability in CD-1 mouse at 1 mg/kg by LC-MS/MS analysis; conditions: in vivo, ip
[22] = target: Nuclear factor NF-kappa-B complex (Homo sapiens) (UniProt Q00653+P19838+Q04206); assay: Inhibition of NF-kappab signaling in human TMD8 cells assessed as reduction in phosphorylation of IkappaB-alpha at 8 uM preincubated for 30 mins followed by MG-132 addition and measured after 2 hrs by Western blot analysis; assay type: cell-based; conditions: time 2.5 hrs
Sequence of Nuclear factor NF-kappa-B complex (Homo sapiens) (P19838 whole entry, looked up): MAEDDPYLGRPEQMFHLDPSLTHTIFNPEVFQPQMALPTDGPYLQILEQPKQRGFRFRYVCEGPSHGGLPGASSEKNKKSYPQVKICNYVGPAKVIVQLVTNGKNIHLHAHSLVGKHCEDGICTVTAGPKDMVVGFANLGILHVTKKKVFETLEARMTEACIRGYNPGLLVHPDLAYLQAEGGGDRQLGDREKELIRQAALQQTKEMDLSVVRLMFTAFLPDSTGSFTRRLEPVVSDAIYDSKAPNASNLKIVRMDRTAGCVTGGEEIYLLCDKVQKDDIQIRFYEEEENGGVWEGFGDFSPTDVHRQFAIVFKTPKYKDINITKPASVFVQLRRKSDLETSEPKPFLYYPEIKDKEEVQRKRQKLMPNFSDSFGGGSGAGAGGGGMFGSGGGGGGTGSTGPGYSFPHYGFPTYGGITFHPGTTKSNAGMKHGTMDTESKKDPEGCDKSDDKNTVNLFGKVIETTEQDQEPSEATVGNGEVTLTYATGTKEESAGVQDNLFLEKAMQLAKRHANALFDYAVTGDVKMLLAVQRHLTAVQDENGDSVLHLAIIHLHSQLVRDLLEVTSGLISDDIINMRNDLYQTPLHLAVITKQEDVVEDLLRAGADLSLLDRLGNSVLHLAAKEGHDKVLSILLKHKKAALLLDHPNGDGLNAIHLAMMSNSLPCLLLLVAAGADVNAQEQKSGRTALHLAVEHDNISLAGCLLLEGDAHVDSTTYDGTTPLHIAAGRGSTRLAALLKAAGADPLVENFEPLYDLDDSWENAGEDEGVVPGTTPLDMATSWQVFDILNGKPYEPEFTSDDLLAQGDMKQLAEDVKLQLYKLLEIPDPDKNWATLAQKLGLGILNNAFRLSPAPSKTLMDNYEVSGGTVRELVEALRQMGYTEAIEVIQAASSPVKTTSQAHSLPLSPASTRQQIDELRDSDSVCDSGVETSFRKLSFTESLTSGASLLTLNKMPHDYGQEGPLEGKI
Sequence of Nuclear factor NF-kappa-B complex (Homo sapiens) (Q00653 whole entry, looked up): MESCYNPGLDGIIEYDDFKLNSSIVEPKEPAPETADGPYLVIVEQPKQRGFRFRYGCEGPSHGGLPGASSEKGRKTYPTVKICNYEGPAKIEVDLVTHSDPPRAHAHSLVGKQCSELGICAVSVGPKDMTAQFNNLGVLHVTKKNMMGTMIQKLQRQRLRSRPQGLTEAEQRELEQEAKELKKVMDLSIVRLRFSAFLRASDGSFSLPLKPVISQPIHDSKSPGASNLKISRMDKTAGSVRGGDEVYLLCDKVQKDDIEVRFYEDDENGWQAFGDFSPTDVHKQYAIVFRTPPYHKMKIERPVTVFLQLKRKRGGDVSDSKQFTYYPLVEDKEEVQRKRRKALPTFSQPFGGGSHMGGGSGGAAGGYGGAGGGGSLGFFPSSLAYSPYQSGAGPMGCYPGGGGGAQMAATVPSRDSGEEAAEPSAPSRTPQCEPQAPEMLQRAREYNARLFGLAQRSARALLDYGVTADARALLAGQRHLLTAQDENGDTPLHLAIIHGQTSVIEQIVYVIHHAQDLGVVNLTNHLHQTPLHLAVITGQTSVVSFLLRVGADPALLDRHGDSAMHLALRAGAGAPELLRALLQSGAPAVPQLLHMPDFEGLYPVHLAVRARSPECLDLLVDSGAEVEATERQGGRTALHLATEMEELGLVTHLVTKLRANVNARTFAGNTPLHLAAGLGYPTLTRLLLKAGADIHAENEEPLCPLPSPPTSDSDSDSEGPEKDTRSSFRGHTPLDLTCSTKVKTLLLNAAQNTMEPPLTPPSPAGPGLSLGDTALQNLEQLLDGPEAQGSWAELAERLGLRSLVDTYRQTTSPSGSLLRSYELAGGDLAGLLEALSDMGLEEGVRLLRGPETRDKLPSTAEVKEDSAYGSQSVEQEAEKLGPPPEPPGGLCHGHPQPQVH
Sequence of Nuclear factor NF-kappa-B complex (Homo sapiens) (Q04206 whole entry, looked up): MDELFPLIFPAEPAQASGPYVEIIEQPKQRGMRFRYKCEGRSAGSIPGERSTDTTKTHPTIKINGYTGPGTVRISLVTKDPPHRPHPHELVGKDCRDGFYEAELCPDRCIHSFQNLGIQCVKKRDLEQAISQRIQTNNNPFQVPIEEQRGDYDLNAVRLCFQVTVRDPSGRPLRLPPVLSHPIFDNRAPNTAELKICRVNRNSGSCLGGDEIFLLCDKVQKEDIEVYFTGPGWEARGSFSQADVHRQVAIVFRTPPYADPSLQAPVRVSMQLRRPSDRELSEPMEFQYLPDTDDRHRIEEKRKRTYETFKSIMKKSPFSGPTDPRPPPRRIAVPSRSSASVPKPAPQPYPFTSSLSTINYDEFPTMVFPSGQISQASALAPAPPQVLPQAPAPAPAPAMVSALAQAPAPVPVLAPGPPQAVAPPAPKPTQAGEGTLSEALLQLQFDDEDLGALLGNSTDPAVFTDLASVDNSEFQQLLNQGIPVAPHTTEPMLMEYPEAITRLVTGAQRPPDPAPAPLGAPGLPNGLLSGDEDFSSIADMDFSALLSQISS
Method in brief: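 HBL1, TMD8 and OCI-LY1 cells pretreated 30 min with inhibitor (4 and 8 μM), then given 10 μM proteasome inhibitor MG-132 for 2 h. Lysates (20−75 μg protein) run on SDS-PAGE, blotted to PVDF and probed for RelB, IκBα and phospho-IκBα, with β-actin as loading control; HRP secondary, chemiluminescence detection.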

[23] = Induction of apoptosis in human HBL1 cells assessed as viable cells at 2 uM measured after 24 hrs by Annexin V-FITC/ Propidium iodide staining based flow cytometry (reference value: 88.1%); assay type: functional; conditions: read-out: Activity

In the case of `COc1ccc(OC)c(NC(=O)c2sc(=S)n(-c3ccc(C(F)(F)F)cc3)c2NC(=O)CCl)c1`, the Activity (HBL1) is reported as “Dose-Dependent Effect”, the Tmax [1] is reported as 21 min and the Activity (TMD8 [2]) is reported as 25.7%. The Activity (OCI-Ly1 [3]) was 0.204%, the viability at 5 µM (TMD8 [4]) was 14.8% and the GI50 (OCI-Ly1 [5]) was 10.7 µM. It also gave an Activity [6] of 1.04%, an Activity (OCI-Ly1 [7]) of 0.688% and an Activity [8] of 1.94%. For the same molecule, the Activity [9] was 57.8%, the AUC(0-t) [10] was 11200 ng·h/mL and the viability at 2 µM (TMD8 [11]) was 89.4%. It also gave a viability at 10 µM (TMD8 [12]) of 3.65%, an Activity [13] of 5.5% and an Activity [14] of 17.3%. For the same molecule, the concentration at 312 h [15] was 1130 ng/g, the Activity (TMD8 [16]) was 42.7% and the Activity [17] was 42.1%. The Vd [18] was 4.82 L/kg, the Activity [19] was “Non-Toxic” and the Activity (TMD8 [20]) was “Dose-Dependent Effect”. For the same molecule, the bioavailability [21] was 72%, the inhibition [22] was “Active” and the viability at 2 µM [23] was 85.8%.
